High-throughput results as filed in PubChem BioAssay.
Only some compounds are listed: those with a hit (about 2.5% of all), similar ones and a draw of the others.
SENP7 inh: SENP7 protease inhibition. recombinant SENP7, Z-RLRGG-aminoluciferin luminescence, 40 min. inhibition, % at 5 µM. actives 1.5% (n = 330,000). AID 434973;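 active = inhibition above about 50% at the single test dose, limit read from the data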;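 also: plate controls were DMSO with enzyme for no effect and no enzyme buffer wells for full effect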
SENP8 block-1: SENP8 (human) protease inhibition; Q96LD8; inhibition, % at 20 µM; AID 602440; actives 0.64% (n = 360,000); recombinant SENP8, Nedd8 substrate fluorescence; in the data active = inhibition mostly above about 40%, no sharp cut-off; inactive = mostly below about 27%
Target sequence (Q96LD8 whole entry, looked up): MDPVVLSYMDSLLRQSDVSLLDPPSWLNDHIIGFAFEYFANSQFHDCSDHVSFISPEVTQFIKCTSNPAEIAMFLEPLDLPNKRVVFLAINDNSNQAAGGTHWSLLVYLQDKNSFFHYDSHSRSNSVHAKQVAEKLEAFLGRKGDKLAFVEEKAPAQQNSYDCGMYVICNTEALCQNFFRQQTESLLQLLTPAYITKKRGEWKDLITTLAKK
SENP1 inh: blocks the human SENP1 SUMO protease catalytic domain; inhibition, % at 10 µM; Q9P0U3; actives 0.21% (n = 360,000); recombinant SENP1 catalytic domain, CyPet-SUMO1-YPet FRET cleavage;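 active = inhibition at least 30% at 10 µM, raw YFP signal under a set limit, fluorescence ratio 0.5 to 1.5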;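 also: 0% = enzyme with DMSO and 100% = no enzyme wells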
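Controls: no-enzyme wells low, DMSO-plus-enzyme wells high control. Test system: human recombinant His6-tagged SENP1 catalytic domain enzyme. Reagent: SFCypet-SUMO1-SFYpet FRET protein substrate, 25 nM final. Doses: one dose per compound, 10 µM, 0.5% DMSO. Detection: FRET, CFP and YFP emission. Timing: 50 min reaction at room temperature.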
SENP6 block: blocks the human protease SENP6 | Q9GZR1 | actives 1.8% (n = 330,000) | AID 2599 | Recombinant SENP6 catalytic domain, aminoluciferin luminescence | inhibition, % at 10 µM;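 active = inhibition above about 50% at the single tested dose, limit read from the data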;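 also: plate controls were DMSO wells with enzyme for no effect and DMSO wells lacking enzyme for full effect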
SENP8 block-2: inhibitors of human SENP8 protease; Q96LD8; purified SENP8, Z-RLRGG-aminoluciferin cleavage, luminescence; inhibition, % at 10 µM; actives 1.2% (n = 330,000); AID 2540; in the data active = inhibition above about 50%
SENP8 conf: human SENP8 inhibition, confirmed; actives 40% (n = 6,200); shares compounds with SENP7 inh; inhibition, % at 12.5 µM; Recombinant SENP8, Z-RLRGG-aminoluciferin luminescence, 60 min;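 active = mean inhibition across replicates above about 50%, limit read from the data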
SENP6 conf: human SENP6 inhibition, confirmed; shares compounds with SENP7 inh; recombinant SENP6, Z-RLRGG-aminoluciferin luminescence; inhibition, % at 12.5 µM; actives 58% (n = 6,200); AID 488915
SENP7 confirm: confirmation of human SENP7 protease inhibitors; recombinant SENP7, Z-RLRGG-aminoluciferin luminescence, 40 min; shares compounds with SENP7 inh; inhibition, % at 12.5 µM; actives 69% (n = 6,200)
Casp3 SENP sel: caspase-3 inhibition (SENP selectivity assay); shares compounds with SENP7 inh; purified caspase-3, Z-DEVD-aminoluciferin luminescence, 60 min; AID 488918; inhibition, % at 12.5 µM; actives 60% (n = 6,200);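 active = mean inhibition above about 50%, limit read from the data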;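 also: plate controls were enzyme with DMSO for no effect and wells without caspase-3 for full effect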
Target sequence (P42574 28-227 limits assumed): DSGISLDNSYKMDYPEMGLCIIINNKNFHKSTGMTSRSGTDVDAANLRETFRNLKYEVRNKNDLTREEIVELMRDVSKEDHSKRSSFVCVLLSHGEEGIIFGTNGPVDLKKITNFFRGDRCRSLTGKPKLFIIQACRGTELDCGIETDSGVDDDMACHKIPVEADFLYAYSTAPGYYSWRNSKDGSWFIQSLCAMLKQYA
Luc interf: counter-screen for SENP inhibitors: luminescence interference; shares compounds with SENP7 inh; Pre-incubated SENP8/Z-RLRGG-aminoluciferin, luciferase luminescence interference; inhibition, % at 12.5 µM; actives 39% (n = 6,200); AID 488919;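 active = mean inhibition above about 50% when retested at one dose, limit read from the data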;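 also: plate controls were DMSO wells with completed reaction for no effect and substrate without enzyme for full effect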
* marks the source's active call; other numbers are inactive results.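 The calls were made as follows, unless noted: active = mean inhibition above about 50% in the one-dose retest (limit read from the data); inactive = the rest.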

O=C(N=Nc1c(O)[nH]c2ccccc12)Nc1ccccc1 was read as SENP8 block-1 15 and SENP1 inh 2.
CCn1nccc1C(=O)Nc1ccc(Cl)cn1 was read as SENP7 inh 63*, SENP8 block-1 31, SENP1 inh 1, SENP6 block 74*, SENP8 block-2 35, SENP8 conf 34, SENP6 conf 37, SENP7 confirm 80*, Casp3 SENP sel 40 and Luc interf 64*.
For O=C(O)c1ccc(-c2nc(-c3ccccc3)c(-c3ccccc3)[nH]2)cc1 the results were SENP7 inh -3, SENP8 block-1 -399, SENP1 inh 0, SENP6 block -21 and SENP8 block-2 -7.
CCOC(=O)Cc1nn(Cc2nc(-c3ccc(C#N)cc3)cs2)c(=O)c2ccccc12 was read as SENP7 inh -9, SENP8 block-1 9, SENP1 inh 1, SENP6 block -27 and SENP8 block-2 -8.
Cc1ccccc1-c1nc2sc3c(c2c(=O)o1)CCC3 was read as SENP7 inh 79*, SENP8 block-1 -54, SENP1 inh -28, SENP6 block 88*, SENP8 block-2 83*, SENP8 conf 9, SENP6 conf 8, SENP7 confirm 53*, Casp3 SENP sel 38 and Luc interf 7.
For COc1ccccc1/C=C/c1nc2ccc(OC(C)=O)cc2c(=O)o1 the results were SENP7 inh 65*, SENP8 block-1 -498, SENP1 inh -25, SENP6 block 72*, SENP8 block-2 64*, SENP8 conf 13, SENP6 conf 7, SENP7 confirm 17, Casp3 SENP sel 14 and Luc interf -1.
C/C(=N\NC(=O)c1cccc2ccccc12)c1cccs1 was read as SENP7 inh 0, SENP8 block-1 10, SENP1 inh 2, SENP6 block -7 and SENP8 block-2 1.
Cc1ccc(NC(=O)c2csc(-c3ccccc3)c2C)cc1 was read as SENP8 block-1 10 and SENP1 inh 3.
For COc1ccc2cc(C(c3nnnn3C3CCCC3)N3CCc4ccccc4C3)c(=O)[nH]c2c1 (centres undefined) the results were SENP7 inh 74*, SENP8 block-1 -275, SENP1 inh -102, SENP6 block 13, SENP8 block-2 66*, SENP8 conf 5, SENP6 conf 9, SENP7 confirm 2, Casp3 SENP sel -3 and Luc interf -4.
For CCOC(=O)C1CCN(C(=O)c2cc3c(ccc4ccccc43)o2)CC1 the results were SENP7 inh 56*, SENP8 block-1 -6, SENP1 inh 1, SENP6 block 73*, SENP8 block-2 56*, SENP8 conf 69*, SENP6 conf 67*, SENP7 confirm 81*, Casp3 SENP sel 53* and Luc interf 55*.
Screening Cc1cccc(Nc2nc3c(s2)CCCC3)c1 returned SENP8 block-1 6 and SENP1 inh -7.
CCS(=O)(=O)N1CCN(C(=O)c2ccc3nc(C)c(N(C)C(=O)CCc4ccccc4)n3c2)CC1 was read as SENP8 block-1 6 and SENP1 inh 1.
`COc1ccc(/C=N/N2CCN(c3ccccc3OC)CC2)cc1OC` gave SENP7 inh -10, SENP8 block-1 8, SENP1 inh 2, SENP6 block 3 and SENP8 block-2 3.
Screening O=C(NNC1=Nc2cccc3cccc1c23)c1ccc(Br)cc1 returned SENP8 block-1 -26 and SENP1 inh -20.
